Shown are actives, neighbours in structure and some others; about 5.2% of the full set was active somewhere.
ALR H2O2 inh: inhibitors of human ALR sulfhydryl oxidase, primary screen, biochemical, H2O2 detection, HRP-luminol luminescence, single point | FAD-linked sulfhydryl oxidase ALR (Homo sapiens), P55789 | purified ALR, DTT oxidation | inhibition, % (no concentration beside the values) | actives 3.8% (n = 290,000) | AID 485317, 2010;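 active = mean replicate inhibition above about 79%, with every replicate also reaching it, limit read from the data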
Target sequence (P55789 whole entry, looked up): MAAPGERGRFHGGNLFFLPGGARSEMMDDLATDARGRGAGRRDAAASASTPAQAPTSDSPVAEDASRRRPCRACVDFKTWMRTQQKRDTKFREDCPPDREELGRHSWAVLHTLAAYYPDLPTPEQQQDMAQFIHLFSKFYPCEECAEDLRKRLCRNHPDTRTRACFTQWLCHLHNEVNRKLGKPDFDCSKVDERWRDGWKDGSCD
EBNA-1 inh: EBNA-1 DNA-binding inhibitors, primary screen, biochemical, fluorescence polarization; actives 0.34% (n = 300,000); inhibition, % at 14.8 µM; in the data active = inhibition above about 28%
core dimer inh: inhibitors of HCV core protein dimerization, primary screen, biochemical, TR-FRET, high-throughput; TR-FRET GST/Flag-core106 dimerization, 1536-well; inhibition, % at 5 µM; actives 0.33% (n = 300,000); AID 1899, 2009;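 active = inhibition above the mean of all tested compounds plus 3 SD, set per screening campaign, cut at about 45% in these data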
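assay system = GST-tagged and Flag-tagged HCV core protein residues 1-106 | controls = unlabelled core106 and no-GST-core106 wells | incubation = compound-protein-antibody incubation 4 h at 22.5 °C | probe or stimulus = Eu donor and XL665 acceptor anti-tag antibodies | read-out = % inhibition based on acceptor/donor emission ratio | signal = TR-FRET 671 and 617 nm emission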
NS3 helicase inh: inhibitors of HCV NS3 helicase, primary screen, biochemical, Cy5 molecular beacon fluorescence | inhibition, % at 10.9 µM | actives 0.56% (n = 290,000) | AID 1800, 2009 | NS3 helicase DNA unwinding;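 active = inhibition above the mean of all tested compounds plus 3 SD, set per campaign, cut at about 35% in these data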;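 note: 0% = DMSO wells and 100% = thioflavine S control wells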
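test system = hepatitis C virus NS3 helicase domain fragment enzyme | reagent = annealed dual-labelled DNA beacon duplex, ATP-started | times = 1 h at 25 °C | detection = Cy5 fluorescence, 0 and 60 min reads | read-out basis = percent inhibition from t60/t0 fluorescence ratio | control set = DMSO and thioflavine S | replication = one well per compound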
ZTA DNA inh: ZTA (EBV) inhibition in EBNA-1 counter-screen; P03206; ZTA-DNA binding, fluorescence polarization; inhibition, % at 11 µM; actives 0.15% (n = 320,000); in the data active = inhibition above about 33%
Target sequence (P03206 whole entry, looked up): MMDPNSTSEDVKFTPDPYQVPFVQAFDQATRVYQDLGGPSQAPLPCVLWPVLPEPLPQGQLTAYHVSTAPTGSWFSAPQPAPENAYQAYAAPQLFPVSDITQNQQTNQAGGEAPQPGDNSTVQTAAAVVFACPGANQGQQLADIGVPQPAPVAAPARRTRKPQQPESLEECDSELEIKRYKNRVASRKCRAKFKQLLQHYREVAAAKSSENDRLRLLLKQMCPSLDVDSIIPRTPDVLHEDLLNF
PfM18AAP inh: PfM18AAP inhibitors, malaria aminopeptidase, primary screen, biochemical, QFRET, recombinant enzyme; H-Glu-NHMec fluorogenic cleavage; inhibition, % at 7.35 µM; actives 1.2% (n = 290,000); M18 aspartyl aminopeptidase (Plasmodium falciparum 3D7);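 active = inhibition above the campaign mean inhibition over all tested compounds plus 3 SD, cut at about 28% in these data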;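 note: 0% = plate median of test compound wells and 100% = 2 mM ZnCl2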
ZTA inh confirm: EBV Zta binding to ZRE DNA, inhibitors, confirmation, biochemical, fluorescence polarization, triplicate; shares compounds with ZTA DNA inh; inhibition, % at 11.1 µM; actives 30% (n = 320);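 active = mean inhibition across triplicate runs above the hit threshold derived for the original primary screen, cut at about 33% in these data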;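 note: 0% = Zta with DMSO and 100% = wells lacking Zta protein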
EBNA1 counter: EBNA-1 DNA-binding inhibition, counter-screen for ZTA inhibitor project, biochemical, fluorescence polarization; AID 2362, 2010; 320 tested, under 10 active; inhibition, % at 14.8 µM; shares compounds with ZTA DNA inh; call rule not given here
An asterisk follows results filed as active.

Screening Cc1nc2c(=O)n(C)c(=O)nc-2n(C)n1 returned ALR H2O2 inh -37, EBNA-1 inh -3, core dimer inh 55*, NS3 helicase inh 4, ZTA DNA inh 46*, PfM18AAP inh 1, ZTA inh confirm 71* and EBNA1 counter -7.
Screening C=CCN1C(=O)/C(=C\c2ccc(N3CCOCC3)o2)C(=O)NC1=S returned ALR H2O2 inh 6, EBNA-1 inh 3, core dimer inh -6, NS3 helicase inh -8, ZTA DNA inh -14 and PfM18AAP inh 17.
`CN1CCN(c2c[nH]c(=O)[nH]c2=O)CC1` gave ALR H2O2 inh -8, EBNA-1 inh 13, core dimer inh -5, NS3 helicase inh 6, ZTA DNA inh 12 and PfM18AAP inh -1.
`O=C1C(=O)c2ccccc2-c2ccccc21` gave ALR H2O2 inh 31, EBNA-1 inh 5, core dimer inh 44, NS3 helicase inh 15, ZTA DNA inh 65*, PfM18AAP inh 21, ZTA inh confirm 68* and EBNA1 counter -8.
For O=C(N/N=C/c1c(O)n(-c2ccccc2)c(=S)[nH]c1=O)c1ccccc1 the results were EBNA-1 inh -9, core dimer inh -1, NS3 helicase inh 12, ZTA DNA inh 0 and PfM18AAP inh 1.
`CCN(CC)c1ccc(N=Cc2c(O)n(-c3cc(OC)ccc3OC)c(=O)[nH]c2=O)cc1` gave ALR H2O2 inh 95*, EBNA-1 inh -17, core dimer inh -4, NS3 helicase inh 36, ZTA DNA inh 34*, PfM18AAP inh 34*, ZTA inh confirm -6 and EBNA1 counter -6.
Screening COc1ccc(N/N=C/c2c(O)n(-c3cccc(C)c3)c(=O)[nH]c2=O)cc1 returned ALR H2O2 inh 99*, EBNA-1 inh -4, core dimer inh -8, NS3 helicase inh 13, ZTA DNA inh -10 and PfM18AAP inh 8.
`CCOC(=O)c1c(NS(=O)(=O)c2ccccc2)n(CCCOC)c2nc3ccccc3nc12` gave ALR H2O2 inh 23, EBNA-1 inh 7, core dimer inh 7, NS3 helicase inh 8, ZTA DNA inh 56*, PfM18AAP inh 18, ZTA inh confirm -4 and EBNA1 counter -10.
Screening COc1ccc(/C=C2\C(=O)NC(=S)N(C)C2=O)cc1C returned ALR H2O2 inh 21, EBNA-1 inh 2, core dimer inh 1, NS3 helicase inh 3, ZTA DNA inh -2 and PfM18AAP inh -12.
CCCCC(=O)N/N=C/c1c(O)n(CC)c(=S)[nH]c1=O was read as ALR H2O2 inh 3, EBNA-1 inh 7, core dimer inh 9, NS3 helicase inh -7, ZTA DNA inh 36*, PfM18AAP inh 11, ZTA inh confirm -3 and EBNA1 counter -8.
Screening COC(=O)C1=C(c2ccc3ccccc3c2)C[C@@H]2CC[C@H]1N2C(=O)N1CCCCC1 returned ALR H2O2 inh -6 and ZTA DNA inh -16.
Cc1ccc2c(c1)CNc1ccccc1O2 was read as ALR H2O2 inh 88*, EBNA-1 inh 6, core dimer inh -2, NS3 helicase inh -6, ZTA DNA inh -8 and PfM18AAP inh 6.
Screening C[C@]12CCC(=O)C=C1CCC1C2CC[C@@]2(C)C1CC[C@@H]2O (stereo partly drawn) returned ALR H2O2 inh -3.
Screening Cc1c2cnn(CC(=O)N3CCC4(CC3)OCCO4)c(=O)c2c(C)n1Cc1ccccc1Cl returned ALR H2O2 inh -1, EBNA-1 inh -2, core dimer inh 3, NS3 helicase inh 1, ZTA DNA inh 2 and PfM18AAP inh 2.

Screening data from PubChem.
